Assay results as given in ChEMBL document CHEMBL4196130, “3-(2-Carboxyethyl)indole-2-carboxylic Acid Derivatives: Structural Requirements and Properties of Potent Agonists of the Orphan G Protein-Coupled Receptor GPR17” (J Med Chem, 2018).
Active and inactive are the calls of the source. No cut-off for these calls is given here.

Columns and labels:
[1] = biological target: T1, Uracil nucleotide/cysteinyl leukotriene receptor (Homo sapiens, UniProt Q13304); assay: Agonist activity at human GPR17 expressed in human 1321N1 cells assessed as induction of calcium mobilization after 1 hr by Oregon Green BAPTA-1/AM dye-based fluorescence assay; format: functional, cell-based
Method in brief: (§1)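 Stably transfected 1321N1 astrocytoma cells were trypsin/EDTA-harvested, held 45 min at 37°C, then loaded 1 h at 25°C in KRH buffer pH 7.4 with 3 µM Oregon Green BAPTA-1/AM and 1% Pluronic F127, washed, and plated at ~16,000 cells/well. Fluorescence was read at 520 nm for 30 s after compound injection. Efficacy was expressed relative to the maximum given by 10 µM MDL 29,951. EC50 came from concentration-response curves, run for compounds exceeding 50% stimulation at 10 µM. At least three independent experiments, each in duplicate.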

[2] = biological target: T1, Uracil nucleotide/cysteinyl leukotriene receptor; assay: Agonist activity at human GPR17 expressed in human 1321N1 cells assessed as induction of calcium mobilization after 1 hr by Oregon Green BAPTA-1/AM dye-based fluorescence assay relative to MDL 29,951; format: functional, cell-based; method in brief: as §1
[3] = biological target: T1, Uracil nucleotide/cysteinyl leukotriene receptor; assay: Agonist activity at human GPR17 expressed in human 1321N1 cells assessed as induction of calcium mobilization at >30 uM after 1 hr by Oregon Green BAPTA-1/AM dye-based fluorescence assay relative to control; format: functional, cell-based
[4] = biological target: T1, Uracil nucleotide/cysteinyl leukotriene receptor; assay: Antagonist activity at human GPR17 expressed in human 1321N1 cells assessed as inhibition of MDL 29,951-induced calcium mobilization after 1 hr by Oregon Green BAPTA-1/AM dye-based fluorescence assay; format: functional, cell-based
Method in brief: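 Oregon Green BAPTA-1/AM calcium assay in hGPR17-1321N1 cells (1 h dye loading at 25°C in KRH buffer pH 7.4). Full inhibition curves were run for potent antagonists. Fluorescence was read at 520 nm.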

[5] = biological target: T1, Uracil nucleotide/cysteinyl leukotriene receptor; assay: Antagonist activity at human GPR17 expressed in human 1321N1 cells assessed as inhibition of MDL 29,951-induced calcium mobilization at 30 uM after 1 hr by Oregon Green BAPTA-1/AM dye-based fluorescence assay relative to control
[6] = biological target: P2Y purinoceptor 1 (Homo sapiens) (UniProt P47900); assay: Agonist activity at human P2Y1 receptor transfected in human 1321N1 cells assessed as induction of calcium mobilization after 30 mins in presence of ADP by fluo-4 dye based assay; format: functional, cell-based
Method in brief: (§2)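 Calcium mobilization was measured in 1321N1 astrocytoma cells stably transfected with human P2Y1, P2Y2, P2Y4 or P2Y6 receptors, read on a Flexstation III microplate reader.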

[7] = biological target: P2Y purinoceptor 2 (Homo sapiens, UniProt P41231); assay: Agonist activity at human P2Y2 receptor transfected in human 1321N1 cells assessed as induction of calcium mobilization after 30 mins in presence of UTP by fluo-4 dye based assay; format: functional, cell-based; method in brief: as §2
[8] = biological target: P2Y purinoceptor 4 (Homo sapiens) (UniProt P51582); assay: Agonist activity at human P2Y4 receptor transfected in human 1321N1 cells assessed as induction of calcium mobilization after 30 mins in presence of UTP by fluo-4 dye based assay; format: functional, cell-based; method in brief: as §2
[9] = biological target: P2Y purinoceptor 6 (Homo sapiens) (UniProt Q15077); assay: Agonist activity at human P2Y6 receptor transfected in human 1321N1 cells assessed as induction of calcium mobilization after 30 mins in presence of UDP by fluo-4 dye based assay; format: functional, cell-based; method in brief: as §2
[10] = biological target: P2Y purinoceptor 12 (Homo sapiens) (UniProt Q9H244); assay: Agonist activity at human P2Y12 receptor transfected in CHO cells assessed as induction of beta-arrestin translocation; format: functional, cell-based
Method in brief: (§3)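 β-Arrestin translocation assays were run in CHO cells stably transfected with human P2Y12 or P2Y14 receptors.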

[11] = biological target: T2, P2Y purinoceptor 14 (Homo sapiens) (UniProt Q15391); assay: Agonist activity at human P2Y14 receptor transfected in CHO cells assessed as induction of beta-arrestin translocation; format: functional, cell-based; method in brief: as §3
T2 sequence (whole entry): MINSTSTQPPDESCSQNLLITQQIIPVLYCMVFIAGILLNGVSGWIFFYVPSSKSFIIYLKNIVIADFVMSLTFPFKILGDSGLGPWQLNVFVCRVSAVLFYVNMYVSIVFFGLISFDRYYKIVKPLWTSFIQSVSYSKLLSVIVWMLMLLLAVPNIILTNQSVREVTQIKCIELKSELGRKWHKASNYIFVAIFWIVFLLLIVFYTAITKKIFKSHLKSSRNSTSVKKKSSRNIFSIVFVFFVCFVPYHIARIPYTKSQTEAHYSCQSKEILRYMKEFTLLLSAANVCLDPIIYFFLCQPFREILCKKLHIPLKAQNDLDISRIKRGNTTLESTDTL

[12] = biological target: T1, Uracil nucleotide/cysteinyl leukotriene receptor; assay: Agonist activity at human GPR17 expressed in human 1321N1 cells assessed as induction of calcium mobilization at >100 uM after 1 hr by Oregon Green BAPTA-1/AM dye-based fluorescence assay relative to control; format: functional, cell-based

T1 sequence (Q13304 whole entry): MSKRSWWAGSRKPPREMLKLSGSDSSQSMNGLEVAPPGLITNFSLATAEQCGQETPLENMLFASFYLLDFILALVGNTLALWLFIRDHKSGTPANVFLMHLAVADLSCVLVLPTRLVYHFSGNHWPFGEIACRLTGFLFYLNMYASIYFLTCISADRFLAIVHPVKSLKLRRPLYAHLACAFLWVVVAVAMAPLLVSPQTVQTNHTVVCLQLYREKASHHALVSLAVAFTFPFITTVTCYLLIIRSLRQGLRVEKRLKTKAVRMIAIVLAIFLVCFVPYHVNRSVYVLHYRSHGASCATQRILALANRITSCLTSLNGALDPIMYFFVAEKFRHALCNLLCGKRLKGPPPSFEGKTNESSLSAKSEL
P2Y purinoceptor 4 (Homo sapiens), sequence (P51582 whole entry): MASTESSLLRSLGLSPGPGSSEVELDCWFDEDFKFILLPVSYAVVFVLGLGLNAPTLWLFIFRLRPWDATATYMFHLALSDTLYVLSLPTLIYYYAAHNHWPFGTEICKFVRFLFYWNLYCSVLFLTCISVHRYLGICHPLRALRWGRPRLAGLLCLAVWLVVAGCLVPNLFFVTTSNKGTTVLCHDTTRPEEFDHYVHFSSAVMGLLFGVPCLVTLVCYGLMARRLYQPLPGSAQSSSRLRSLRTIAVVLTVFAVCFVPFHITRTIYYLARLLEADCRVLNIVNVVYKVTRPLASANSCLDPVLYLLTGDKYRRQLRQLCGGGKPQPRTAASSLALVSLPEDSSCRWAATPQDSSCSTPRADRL
P2Y purinoceptor 6 (Homo sapiens), sequence (Q15077 whole entry): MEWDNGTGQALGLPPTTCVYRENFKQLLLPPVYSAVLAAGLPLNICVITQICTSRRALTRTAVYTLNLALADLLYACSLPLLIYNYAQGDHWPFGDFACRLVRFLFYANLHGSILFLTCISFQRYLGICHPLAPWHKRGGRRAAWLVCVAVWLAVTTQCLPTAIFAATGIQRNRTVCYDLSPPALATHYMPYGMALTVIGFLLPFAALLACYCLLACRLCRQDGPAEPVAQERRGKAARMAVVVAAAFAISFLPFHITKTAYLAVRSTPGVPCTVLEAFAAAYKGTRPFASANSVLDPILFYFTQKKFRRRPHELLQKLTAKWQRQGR
P2Y purinoceptor 1 (Homo sapiens), sequence (P47900 whole entry): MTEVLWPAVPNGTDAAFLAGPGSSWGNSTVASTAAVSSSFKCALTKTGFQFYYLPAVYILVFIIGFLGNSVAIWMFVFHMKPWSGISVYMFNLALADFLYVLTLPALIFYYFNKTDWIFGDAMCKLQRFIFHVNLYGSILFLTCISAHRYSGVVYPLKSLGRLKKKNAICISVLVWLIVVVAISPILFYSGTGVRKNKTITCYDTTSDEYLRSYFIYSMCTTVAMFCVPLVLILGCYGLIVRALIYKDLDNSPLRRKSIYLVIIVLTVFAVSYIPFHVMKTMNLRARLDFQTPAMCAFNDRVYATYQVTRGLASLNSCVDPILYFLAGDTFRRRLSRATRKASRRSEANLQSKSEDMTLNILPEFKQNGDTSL
P2Y purinoceptor 2, sequence (P41231 whole entry): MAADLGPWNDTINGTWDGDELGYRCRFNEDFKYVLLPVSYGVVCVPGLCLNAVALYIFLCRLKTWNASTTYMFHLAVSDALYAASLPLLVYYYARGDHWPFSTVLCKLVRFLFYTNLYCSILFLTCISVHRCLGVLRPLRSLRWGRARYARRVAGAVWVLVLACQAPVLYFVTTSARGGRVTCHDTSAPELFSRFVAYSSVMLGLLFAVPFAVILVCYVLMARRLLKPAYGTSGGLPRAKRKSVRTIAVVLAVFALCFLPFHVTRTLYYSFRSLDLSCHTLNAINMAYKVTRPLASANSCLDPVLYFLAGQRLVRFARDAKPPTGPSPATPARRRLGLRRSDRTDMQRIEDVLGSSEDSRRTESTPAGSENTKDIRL
P2Y purinoceptor 12 (Homo sapiens), sequence (Q9H244 whole entry): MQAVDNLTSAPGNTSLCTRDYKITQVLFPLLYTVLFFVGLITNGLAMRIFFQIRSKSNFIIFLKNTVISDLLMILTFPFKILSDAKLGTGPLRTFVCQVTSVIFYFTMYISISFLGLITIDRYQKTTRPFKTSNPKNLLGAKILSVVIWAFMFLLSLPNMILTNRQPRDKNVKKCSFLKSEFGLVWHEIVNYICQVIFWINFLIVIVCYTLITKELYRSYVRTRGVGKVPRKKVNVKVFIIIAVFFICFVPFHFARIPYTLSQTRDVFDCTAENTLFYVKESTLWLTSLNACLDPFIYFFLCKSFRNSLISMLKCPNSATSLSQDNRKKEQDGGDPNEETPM

## O=C(O)CCc1c(C(=O)O)[nH]c2cc(Cl)cc(-c3ccc(F)cc3)c12
[1]
  EC50: 3.68 µM
[2]
  Emax: 101%

## O=C(O)CCc1c(C(=O)O)[nH]c2cc(-c3ccccc3)cc(-c3ccccc3)c12
[1]
  EC50: 4.09 µM
[2]
  Emax: 84%

## O=C(O)CCc1c(C(=O)O)[nH]c2ccc(F)cc12
[1]
  EC50: > 30 µM
[3]
  Activity: 9%

## O=C(O)CCCc1c(C(=O)O)[nH]c2cc(Cl)cc(Cl)c12
[1]
  EC50: > 30 µM
[3]
  Activity: 1%

## O=C(O)CCc1c(C(=O)O)[nH]c2cc(-c3ccccc3)ccc12
[2]
  Emax: 83%

## O=C(O)CCc1c(C(=O)O)[nH]c2c(F)c(Cl)ccc12
[1]
  EC50: 7.9 µM
[2]
  Emax: 87%

## O=C(O)CCc1c(C(=O)O)[nH]c2cc(Cc3ccccc3)ccc12
[1]
  EC50: 4.98 µM
[2]
  Emax: 80%

## CC(C)c1ccc2[nH]c(C(=O)O)c(CCC(=O)O)c2c1
[1]
  EC50: > 30 µM
[3]
  Activity: 6%

## N[C@@H](Cc1c[nH]c2ccccc12)C(=O)O [TRYPTOPHAN]
[4]
  IC50: > 30 µM
[3]
  Activity: 0%
[5]
  inhibition: 1%

## O=C(O)CCc1c(C(=O)O)[nH]c2ccccc12
[1]
  EC50: > 30 µM
[3]
  Activity: 8%

## O=C(O)CCc1c(C(=O)O)[nH]c2cc(Br)cc(F)c12
[1]
  EC50: 0.0279 µM
[2]
  Emax: 102%
[6]
  Activity: inactive
[7]
  Activity: inactive
[8]
  Activity: inactive
[9]
  Activity: inactive
[10]
  Activity: inactive
[11]
  Activity: inactive

## O=C(O)CCc1c(C(=O)O)[nH]c2cc(-c3ccco3)ccc12
[1]
  EC50: 4.13 µM
[2]
  Emax: 74%

## O=C(O)CCc1c(C(=O)O)[nH]c2cc(Oc3ccccc3)ccc12
[1]
  EC50: 0.27 µM
[2]
  Emax: 100%

## COc1cccc2[nH]c(C(=O)O)c(CCC(=O)O)c12
[1]
  EC50: > 100 µM
[12]
  Activity: 4%

## CCCCCOc1cc(Cl)c2c(CCC(=O)O)c(C(=O)O)[nH]c2c1
[1]
  EC50: 0.103 µM
[2]
  Emax: 98%

## O=C(O)CCc1c(C(=O)O)[nH]c2cc(-c3cccs3)ccc12
[1]
  EC50: 9.55 µM
[2]
  Emax: 87%

## O=C(O)CCc1c(C(=O)O)[nH]c2c1ccc1ccccc12
[1]
  EC50: > 30 µM
[3]
  Activity: 0%

## O=C(O)Cc1c[nH]c2ccc(O)cc12
[4]
  IC50: > 30 µM
[3]
  Activity: 1%
[5]
  inhibition: 7%

## CCCCCOc1cc(Cl)cc2[nH]c(C(=O)O)c(CCC(=O)O)c12
[1]
  EC50: ≥ 10 µM

## COc1ccc2c(c1)c(CC(=O)O)c(C)n2C(=O)c1ccc(Cl)cc1 [INDOMETHACIN]
[4]
  IC50: 28.8 µM
[3]
  Activity: 0%

## Cc1cc(C)c2c(CCC(=O)O)c(C(=O)O)[nH]c2c1
[1]
  EC50: 15.1 µM
[2]
  Emax: 76%

## O=C(O)CCc1c(C(=O)O)[nH]c2cc(I)cc(F)c12
[1]
  EC50: 0.0321 µM
[2]
  Emax: 122%
[6]
  Activity: inactive
[7]
  Activity: inactive
[8]
  Activity: inactive
[9]
  Activity: inactive
[10]
  Activity: inactive
[11]
  Activity: inactive

## O=C(O)CCc1c(C(=O)O)[nH]c2cc(Cl)c(Cl)cc12
[1]
  EC50: > 30 µM
[3]
  Activity: 11%

## O=C(O)CCc1c(C(=O)O)[nH]c2c(F)c(Br)ccc12
[1]
  EC50: 4.83 µM
[2]
  Emax: 98%

## O=C(O)CCc1c(C(=O)O)[nH]c2cc(Cl)ccc12
[2]
  Emax: 84%

## O=C(O)CCc1c(C(=O)O)[nH]c2c(Cl)ccc(Cl)c12
[1]
  EC50: > 30 µM
[3]
  Activity: 1%

## O=C(O)CCc1c(C(=O)O)n(CCC(=O)O)c2cc(Cl)cc(Cl)c12
[1]
  EC50: 5.44 µM

## CCCCCCCCOc1cc(Cl)c2c(CCC(=O)O)c(C(=O)O)[nH]c2c1
[1]
  EC50: 0.117 µM
[2]
  Emax: 77%

## O=C(O)CCc1c[nH]c2cc(Cl)cc(Cl)c12
[1]
  EC50: 1.68 µM
[2]
  Emax: 41%

## CN(C)CCc1c[nH]c2ccc(Cn3cncn3)cc12 [RIZATRIPTAN]
[4]
  IC50: > 30 µM
[3]
  Activity: 0%
[5]
  inhibition: 27%

## O=C(O)CCc1c(C(=O)O)[nH]c2c(F)c(-c3ccccc3)ccc12
[1]
  EC50: 3.01 µM
[2]
  Emax: 65%

## O=C(O)CCc1c(C(=O)O)[nH]c2c(F)c(-c3ccco3)ccc12
[1]
  EC50: 14.4 µM
[2]
  Emax: 57%

## O=C(O)CCc1c(C(=O)O)[nH]c2cc(F)cc(F)c12
[2]
  Emax: 72%

## O=C(O)CCc1c(C(=O)O)[nH]c2cc(F)cc(Br)c12
[1]
  EC50: 0.624 µM
[2]
  Emax: 100%

## O=C(O)CCc1c(C(=O)O)[nH]c2cc(-c3ccc(F)cc3)ccc12
[1]
  EC50: 4.02 µM
[2]
  Emax: 48%

## Cn1c(C(=O)O)c(CCC(=O)O)c2c(Cl)cc(Cl)cc21
[1]
  EC50: > 30 µM
[3]
  Activity: 16%

## COc1ccc2c(CCC(=O)O)c(C(=O)O)[nH]c2c1
[1]
  EC50: > 100 µM
[4]
  IC50: 8.4 µM
[12]
  Activity: 35%

## O=C(O)CCc1c(C(=O)O)[nH]c2c(Cl)cc(Cl)c(Cl)c12
[1]
  EC50: > 30 µM
[3]
  Activity: 16%

## O=C(O)CCc1c(C(=O)O)[nH]c2c(Cl)c(Cl)ccc12
[1]
  EC50: > 100 µM
[12]
  Activity: 5%

## O=C(O)CCc1c(C(=O)O)[nH]c2c(F)c(-c3cccs3)ccc12
[1]
  EC50: > 100 µM
[12]
  Activity: 21%

## O=C(O)CCc1c(C(=O)O)[nH]c2c(F)c(-c3ccc(F)cc3)ccc12
[1]
  EC50: > 100 µM

## O=C(O)CCc1c(C(=O)O)[nH]c2cc(-c3ccc(F)cc3)cc(Cl)c12
[1]
  EC50: 0.423 µM
[2]
  Emax: 92%

## O=C(O)CCc1c(C(=O)O)[nH]c2cc(F)ccc12
[1]
  EC50: ≥ 10 µM

## O=C(O)CCc1c(C(=O)O)[nH]c2cc(F)cc(I)c12
[1]
  EC50: 1.47 µM
[2]
  Emax: 92%

## O=C(O)CCc1c(C(=O)O)[nH]c2cccc(-c3ccccc3)c12
[1]
  EC50: > 100 µM
[12]
  Activity: 3%

## O=C(O)/C=C/c1c(C(=O)O)[nH]c2cc(Cl)cc(Cl)c12
[1]
  EC50: > 30 µM
[3]
  Activity: 22%

## COc1ccc2[nH]c(C(=O)O)c(CCC(=O)O)c2c1
[1]
  EC50: > 30 µM
[3]
  Activity: 5%
